Publication PMC7233462 (Cell reports, 2019)

Assays:
PpKAI2-like C [1] = target: T1, PpKAI2-like C (Physcomitrium patens, UniProt A9SKF7); experiment: Differential scanning fluorimetry; assay type: binding, Physcomitrella patens
PpKAI2-like D [2] = experiment: Differential scanning fluorimetry; assay type: binding, Physcomitrella patens
PpKAI2-like E [3] = experiment: Differential scanning fluorimetry; assay type: binding, Physcomitrella patens
PpKAI2-like H [4] = target: T2, PpKAI2-like H (Physcomitrium patens, UniProt A9SG07); experiment: Differential scanning fluorimetry; assay type: binding, Physcomitrella patens; conditions: PpKAI2-like H wild-type
PpKAI2-like E S166A = target: T3, PpKAI2-like E S166A (Physcomitrium patens, UniProt A9ST85, S166A); experiment: Isothermal titration calorimetry of; assay type: binding, Physcomitrella patens
T3 sequence (A9ST85 1-270 S166A): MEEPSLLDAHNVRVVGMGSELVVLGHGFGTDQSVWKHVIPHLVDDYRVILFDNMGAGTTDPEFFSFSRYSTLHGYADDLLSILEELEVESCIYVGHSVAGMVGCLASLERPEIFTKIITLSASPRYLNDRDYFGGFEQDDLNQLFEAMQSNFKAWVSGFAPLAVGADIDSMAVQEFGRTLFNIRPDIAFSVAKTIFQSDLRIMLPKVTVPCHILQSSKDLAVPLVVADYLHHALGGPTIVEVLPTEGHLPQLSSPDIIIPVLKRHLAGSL
In short: (§1)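 GST-fused protein (wild-type or point mutant) was expressed in E. coli BL21-CodonPlus-RIL, HRV3-cleaved on glutathione resin, then size-excluded in 20 mM Tris-HCl, 30 mM NaCl, 1 mM TCEP, pH 7.7. Protein at 1800 μM was titrated into 40 μM racemic GR24 over 20 injections spaced 240 s apart. Data were fitted to a one-site binding model.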

[5] = target: PpKAI2-like E S166D S170D; experiment: Isothermal titration calorimetry of; assay type: binding, Physcomitrella patens; conditions: ITC
In short: as §1

[6] = system: PpKAI2-like E SDIDSM166TDIHDE; experiment: Differential scanning fluorimetry; assay type: binding, Physcomitrella patens; conditions: loop-swap PpKAI2-like E SDIDSM166TDIHDE
[7] = system: PpKAI2-like H TDIHDE167SDIDSM; experiment: Differential scanning fluorimetry; assay type: binding, Physcomitrella patens; conditions: loop-swap PpKAI2-like H TDIHDE167SDIDSM
D14 = conditions: Arabidopsis D14; ref Zhao et al., 2013; cited from earlier work
DAD2 = conditions: Petunia paralog DAD2; ref Hamiaux et al., 2012; cited from earlier work
PpKAI2-like H [8] = target: T2, PpKAI2-like H; experiment: Fluorescence-based equilibrium microdialysis, KAR1 binding; set-up: species or system Physcomitrella patens
PpKAI2-like K = experiment: as above; set-up: species or system Physcomitrella patens
PpKAI2-like L = experiment: as above; set-up: species or system Physcomitrella patens
PpKAI2-like C [9] = target: T1, PpKAI2-like C; experiment: as above; set-up: species or system Physcomitrella patens
PpKAI2-like D [10] = experiment: as above; set-up: species or system Physcomitrella patens
PpKAI2-like E [11] = experiment: as above; set-up: species or system Physcomitrella patens
PpKAI2-like B = experiment: as above; set-up: species or system Physcomitrella patens
[12] = system: PpKAI2-like E SDIDSM166TDIHDE; experiment: as above; set-up: species or system Physcomitrella patens; conditions: loop-swap PpKAI2-like E SDIDSM166TDIHDE
[13] = system: PpKAI2-like H TDIHDE167SDIDSM; experiment: as above; set-up: species or system Physcomitrella patens; conditions: loop-swap PpKAI2-like H TDIHDE167SDIDSM
AtKAI2 = conditions: read-out: published affinity, ref Guo et al., 2013; cited from earlier work
[14] = system: Physcomitrella caulonema growth; conditions: ref Hoffmann et al., 2014; cited from earlier work
PpKAI2-like C [15] = target: T1, PpKAI2-like C; assay type: biochemical, Physcomitrella patens; conditions: 1 μM PpKAI2-like C, 1 mM substrate, 3 h, room temperature
PpKAI2-like D [16] = assay type: biochemical, Physcomitrella patens; conditions: 1 μM PpKAI2-like D, 1 mM substrate, 3 h, room temperature
PpKAI2-like E [17] = assay type: biochemical, Physcomitrella patens; conditions: 1 μM PpKAI2-like E, 1 mM substrate, 3 h, room temperature
PpKAI2-like C [18] = target: T1, PpKAI2-like C; experiment: Mass spectrometry of protein for D ring modification; assay type: biochemical, Physcomitrella patens; conditions: PpKAI2-like C incubated with ligand
PpKAI2-like D [19] = experiment: as above; assay type: biochemical, Physcomitrella patens; conditions: PpKAI2-like D incubated with ligand
PpKAI2-like E [20] = experiment: as above; assay type: biochemical, Physcomitrella patens; conditions: PpKAI2-like E incubated with ligand

Compound: (−)-4-deoxyorobanchol
- change of protein melting point (DSF) (PpKAI2-like C [1]): unable to detect a change in melting points
- change of protein melting point (DSF) (PpKAI2-like D [2]): unable to detect a change in melting points
- change of protein melting point (DSF) (PpKAI2-like E [3]): unable to detect a change in melting points

Compound: CC1=CC(O/C=C(C)\C=C\C2=C(C)CCCC2(C)C)OC1=O (racemic) [rac-carlactone]
- change of protein melting point (DSF) (PpKAI2-like C [1]): unable to detect any interaction
- change of protein melting point (DSF) (PpKAI2-like D [2]): unable to detect any interaction
- change of protein melting point (DSF) (PpKAI2-like E [3]): unable to detect any interaction
- binding / interaction (DSF) (PpKAI2-like H [4]): unable to detect any interaction

Compound: CC1=CC(O/C=C2/C(=O)OC3c4ccccc4CC23)OC1=O (racemic) [(±)-GR24]
- Kd (PpKAI2-like E S166A): 81 µM
- binding of (±)-GR24 [5]: unable to detect binding
- change of protein melting point (DSF) (PpKAI2-like C [1]): destabilization
- change of protein melting point (DSF) (PpKAI2-like D [2]): destabilization
- change of protein melting point (DSF) (PpKAI2-like E [3]): strongest shift of the protein melting point
- binding / interaction (DSF) (PpKAI2-like H [4]): no binding observed
- affinity (DSF) [6]: reduced compared to wild-type
- affinity (DSF) [7]: weak affinity
- turnover rate (D14): 1 (±)-GR24 molecule/3 min
- turnover rate (DAD2): 3 (±)-GR24 molecules/hr

Compound: Cc1c2ccocc-2oc1=O [KAR1]
- Kd (PpKAI2-like H [8]): 6.7 µM
- Kd (PpKAI2-like K): 7.7 µM
- Kd (PpKAI2-like L): 5.2 µM
- KAR1 binding (PpKAI2-like C [9]): unable to detect KAR1 binding
- KAR1 binding (PpKAI2-like D [10]): unable to detect KAR1 binding
- KAR1 binding (PpKAI2-like E [11]): unable to detect KAR1 binding
- KAR1 binding (PpKAI2-like B): do not bind
- KAR1 binding [12]: weak binding
- KAR1 binding [13]: lost KAR1 binding ability
- Kd (AtKAI2): 9 µM
- effect on Physcomitrella caulonema growth [14]: not found any effect

Compound: (+)-5-deoxystrigol
- change of protein melting point (DSF) (PpKAI2-like C [1]): unable to detect a change in melting points
- change of protein melting point (DSF) (PpKAI2-like D [2]): unable to detect a change in melting points
- change of protein melting point (DSF) (PpKAI2-like E [3]): unable to detect a change in melting points
- degradation of intact substrate mass (PpKAI2-like C [15]): did not observe any effect
- degradation of intact substrate mass (PpKAI2-like D [16]): did not observe any effect
- degradation of intact substrate mass (PpKAI2-like E [17]): did not observe any effect
- D ring modification of active site histidine (PpKAI2-like C [18]): unable to detect the modification
- D ring modification of active site histidine (PpKAI2-like D [19]): unable to detect the modification
- D ring modification of active site histidine (PpKAI2-like E [20]): unable to detect the modification

Compound: (+)-4-deoxyorobanchol
- change of protein melting point (DSF) (PpKAI2-like C [1]): unable to detect a change in melting points
- change of protein melting point (DSF) (PpKAI2-like D [2]): unable to detect a change in melting points
- change of protein melting point (DSF) (PpKAI2-like E [3]): unable to detect a change in melting points

Compound: (−)-5-deoxystrigol
- change of protein melting point (DSF) (PpKAI2-like C [1]): absolute preference
- change of protein melting point (DSF) (PpKAI2-like D [2]): absolute preference
- change of protein melting point (DSF) (PpKAI2-like E [3]): absolute preference
- binding / interaction (DSF) (PpKAI2-like H [4]): no binding observed
- affinity (DSF) [6]: reduced compared to wild-type
- affinity (DSF) [7]: weak affinity
- degradation of intact substrate mass (PpKAI2-like C [15]): loss of intact (−)-5-deoxystrigol mass
- degradation of intact substrate mass (PpKAI2-like D [16]): loss of intact (−)-5-deoxystrigol mass
- degradation of intact substrate mass (PpKAI2-like E [17]): loss of intact (−)-5-deoxystrigol mass
- D ring modification of active site histidine (PpKAI2-like C [18]): 96 Da mass of the D ring to be attached to the active site histidines
- D ring modification of active site histidine (PpKAI2-like D [19]): 96 Da mass of the D ring to be attached to the active site histidines
- D ring modification of active site histidine (PpKAI2-like E [20]): 96 Da mass of the D ring to be attached to the active site histidines
